Source: ChEMBL document CHEMBL1123895, “Synthesis and anti-HIV activity of various 2'- and 3'-substituted 2',3'-dideoxyadenosines: a structure-activity analysis” (1987)

Tests used:
[1] = Selectivity ratio CD50 to ED50; format: functional
Procedure, shortened: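 Ratio of CD50 to ED50. CD50 is from uninfected MT-4 cells and ED50 from MT-4 cells infected with HIV at 10 CCID50 per well. Both are read after 5 days with compound by trypan blue viable cell counting in a blood cell counting chamber.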

MT4 [2] = test: Cytotoxicity was determined as the dose required to reduce the viability of uninfected MT-4 cells by 50%; format: functional; settings: Homo sapiens, read-out: CD50 (the source's name)
Procedure, shortened: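 Mock-infected MT-4 cells incubated 5 days with a range of compound concentrations. Viable cells counted in a blood cell counting chamber after trypan blue staining.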

MT4 [3] = test: (§1) Anti-HIV activity was determined as dose required to protect 50% of the HIV-infected MT-4 cells against destruction; format: functional, Homo sapiens; settings: read-out: ED50 (the source's name)
Procedure, shortened: (§2)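 MT-4 cells infected with HIV at 10 CCID50 per well, incubated 5 days with a range of compound concentrations. Viable cells counted in a blood cell counting chamber after trypan blue staining.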

MT4 [4] = test: as §1; format: functional; settings: Homo sapiens, read-out: ED50 (the source's name); procedure, shortened: as §2

| Compound | Ratio [1] | CC50 (MT4 [2]) [µM] | EC50 (MT4 [3]; Homo sapiens, MT4) [µM] | EC50 (MT4 [4]) [µM] | EC50 (MT4 [3]) [µM] |
| --- | --- | --- | --- | --- | --- |
| Nc1ncnc2c1ncn2[C@H]1C[C@H](F)[C@@H](CO)O1 (stereo in doubt; 13) [listing 1 of 2 here] | > 2.8 |  |  |  |  |
| Nc1ncnc2c1ncn2[C@@H]1O[C@H](CO)C[C@@H]1F [LODENOSINE] | > 18 | > 625 | 35 |  |  |
| Nc1ncnc2c1ncn2[C@@H]1O[C@H](CO)C[C@H]1F |  | > 625 |  | > 625 |  |
| [N-]=[N+]=N[C@H]1C[C@@H](CO)O[C@H]1n1cnc2c(N)ncnc21 | 11.4 | 625 | 55 |  |  |
| [N-]=[N+]=N[C@@H]1C[C@@H](CO)O[C@H]1n1cnc2c(N)ncnc21 | > 2.9 | > 625 |  | 215 |  |
| Nc1ncnc2c1ncn2[C@H]1C[C@H](F)[C@@H](CO)O1 (stereo in doubt; 12) [listing 1 of 2 here] | 11.1 |  |  |  |  |
| Nc1ncnc2c1ncn2[C@H]1C[C@H](F)[C@@H](CO)O1 (stereo in doubt; 13) [listing 2 of 2 here] |  | > 625 |  |  | 221 |
| Cc1cn([C@H]2C[C@H](N=[N+]=[N-])[C@@H](CO)O2)c(=O)[nH]c1=O [ZIDOVUDINE] | 666 | 4 | 0.006 |  |  |
| Nc1ncnc2c1ncn2[C@H]1CC[C@@H](CO)O1 | 148 | 889 | 6.2 |  |  |
| Nc1ncnc2c1ncn2[C@H]1C=C[C@@H](CO)O1 | < 1.2 | 34 | > 25 |  |  |
| Nc1ncnc2c1ncn2[C@H]1C[C@H](F)[C@@H](CO)O1 (stereo in doubt; 12) [listing 2 of 2 here] |  |  |  |  | 50 |
